Measurements taken from ChEMBL document CHEMBL1141839, “Antifungal jujubogenin saponins from Colubrina retusa” (1999).
In brackets after ≈: the same amount, converted by molar mass. Activity calls are given as the source filed them. The calls are words filed in the database; no cut-off is given here.

Columns and labels:
Candida albicans [1] = assay: Antifungal activity against Candida albicans after 24 hrs; type: functional
How it was run: (§1)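 Modified NCCLS broth microdilution in 96-well format. C. albicans grown in SDB to the desired density and seeded into wells. Pure compounds tested at final 50, 10 and 2 μg/mL. Incubated 24 h at 37 °C, with growth scored at each level. MIC is the lowest tested concentration with no growth. Amphotericin B served as positive control.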

Cryptococcus neoformans [2] = assay: Antifungal activity against Cryptococcus neoformans after 48 hrs; type: functional
How it was run: (§2)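 C. neoformans grown in Mycophil broth to the desired density, then seeded into 96-well plates (modified NCCLS microdilution). Pure compounds added at final 50, 10 and 2 μg/mL. Incubation 48 h, 30 °C, with growth assessed per concentration. MIC is the lowest tested level showing no growth. Amphotericin B positive control.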

Aspergillus fumigatus [3] = assay: Antifungal activity against Aspergillus fumigatus after 48 hrs; type: functional
How it was run: (§3)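 A. fumigatus spores gently scraped from fungal growth and used as inoculum in a 96-well adaptation of the NCCLS protocol. Pure compounds at final 50, 10 and 2 μg/mL. Incubated 48 h at 30 °C, with growth read at each concentration. MIC is the lowest tested concentration without growth. Amphotericin B positive control.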

Candida albicans [4] = assay: Antifungal activity against Candida albicans at 2 ug/mL after 24 hrs; type: functional, organism-based; how it was run: as §1
Cryptococcus neoformans [5] = assay: Antifungal activity against Cryptococcus neoformans at 2 ug/mL after 48 hrs; type: functional, organism-based; how it was run: as §2
Aspergillus fumigatus [6] = assay: Antifungal activity against Aspergillus fumigatus at 2 ug/mL after 48 hrs; type: functional, organism-based; how it was run: as §3

Row | MIC (Candida albicans [1]) [µg/mL] | MIC (Cryptococcus neoformans [2]) [µg/mL] | MIC (Aspergillus fumigatus [3]) [µg/mL] | Structure (SMILES) | further results
1 | 50 (≈ 55.6 µM) | 50 (≈ 55.6 µM) | 50 (≈ 55.6 µM) | CC(C)=C[C@H]1C[C@](C)(O)[C@@H]2[C@H]3CC[C@@H]4[C@@]5(C)CC[C@H](O[C@@H]6OC[C@H](O)[C@H](O[C@@H]7O[C@H](CO)[C@@H](O)[C@H](O)[C@H]7O)[C@H]6O[C@@H]6O[C@@H](CO)[C@H](O)[C@H]6O)C(C)(C)[C@@H]5CC[C@@]4(C)[C@@]34CO[C@@]2(C4)O1 | –
2 | – | – | – | CC(C)=C[C@H]1C[C@](C)(O)[C@@H]2[C@H]3CC[C@@H]4[C@@]5(C)CC[C@H](O[C@@H]6OC[C@H](O)[C@H](O[C@@H]7O[C@H](CO)[C@@H](O)[C@H](O)[C@H]7O)[C@H]6O[C@@H]6O[C@@H](COC(=O)CC(=O)O)[C@H](O)[C@H]6O)C(C)(C)[C@@H]5CC[C@@]4(C)[C@@]34CO[C@@]2(C4)O1 | Activity (Candida albicans [1]): inactive; Activity (Cryptococcus neoformans [2]): inactive; Activity (Aspergillus fumigatus [3]): inactive
3 | – | – | – | C[C@@H]1[C@H](O)[C@@H](C)/C=C/C=C/C=C/C=C/C=C/C=C/C=C/[C@H](O[C@@H]2O[C@H](C)[C@@H](O)[C@H](N)[C@@H]2O)C[C@@H]2O[C@](O)(C[C@@H](O)C[C@@H](O)[C@H](O)CC[C@@H](O)C[C@@H](O)CC(=O)O[C@H]1C)C[C@H](O)[C@H]2C(=O)O | Activity (Candida albicans [4]): Active; Activity (Cryptococcus neoformans [5]): Active; Activity (Aspergillus fumigatus [6]): Active
4 | > 50 | 50 (≈ 47.8 µM) | > 50 | CC(C)=C[C@H]1C[C@](C)(O)[C@@H]2[C@H]3CC[C@@H]4[C@@]5(C)CC[C@H](O[C@@H]6OC[C@H](O)[C@H](O[C@@H]7O[C@H](CO)[C@@H](O)[C@H](O)[C@H]7OC(=O)/C=C/c7ccc(O)cc7)[C@H]6O[C@@H]6O[C@@H](CO)[C@H](O)[C@H]6O)C(C)(C)[C@@H]5CC[C@@]4(C)[C@@]34CO[C@@]2(C4)O1 | –
